Assay results from different studies.
Compare with care: the assays were run in different laboratories.
MAOB: Amine oxidase [flavin-containing] B (MAOB, Homo sapiens, UniProt P27338)

COc1ccc2oc(-c3ccc4nc(N)oc4c3)c/c(=N\c3ccccc3NC(=O)CCN)c2c1
remaining binding (Phosphatidylinositol 3-kinase C2 domain-containing subunit gamma (PIK3C2G, Homo sapiens, UniProt O75747); binding; 1 µM): 37%

Nc1ncnc2c1ncn2[C@@H]1O[C@H](COP(=O)(O)OP(=O)(O)OP(=O)(O)O)[C@@H](O)[C@H]1O
Km (GUK1 (Homo sapiens, UniProt Q16774); enzyme activity; substrate): 102 µM

NC/C(=C\F)COc1cccc(Cn2c(=S)[nH]c(=O)c3[nH]cnc32)c1
inhibition (MAOB; enzyme activity; inhibitor; 200 pM): 29.1%

O=C(Nc1ccc(Cl)c(Br)c1)c1ccc2c(c1)C(=O)NC2=O
inhibition (MAOB; enzyme activity; inhibitor; 1 µM): 97.5%

Cc1cc(S(=O)(=O)N[C@H]2CC[C@H](CN3CCN(c4ccc(C5CCC(=O)NC5=O)cc4F)CC3)CC2)ccc1Nc1ncc(C(F)(F)F)c(N2CCC[C@](C)(O)C2)n1 (stereo partly drawn)
remaining binding (NUAK family SNF1-like kinase 2 (NUAK2, Homo sapiens, UniProt Q9H093); binding; competition with immobilised ligand; 1 µM): 26%

O=C(Nc1ccc(Cl)cc1)c1ccc2c(c1)C(=O)NC2=O
inhibition (MAOB; enzyme activity; inhibitor; 1 µM): 52%

C#Cc1cc(-c2cc(Nc3nc(N[C@@H](C)c4ccc(F)cn4)ncc3Cl)n[nH]2)ccc1C=O
inhibition (Serine/threonine-protein kinase N1 (PKN1, Homo sapiens, UniProt Q16512); enzyme activity; inhibitor; 0.2 µM): 38.5%

C[C@H](NC(=O)C(=O)Nc1ccccc1C(C)(C)C)C(=O)N[C@@H](CC(=O)O)C(=O)COc1c(F)c(F)cc(F)c1F
kinact/KI (Caspase-1 (Casp1, Mus musculus, UniProt P29452); enzyme activity; inhibitor): 4.27e+06 M⁻¹ s⁻¹

O=C(Nc1ccc(F)c(F)c1)c1ccc2c(c1)C(=O)NC2=O
inhibition (MAOB; enzyme activity; inhibitor; 1 µM): 90.6%

C1=C/COCc2cc(ccc2OCCN2CCCC2)Nc2nccc(n2)-c2cccc(c2)COC/1
remaining signal (Ribosomal protein S6 kinase alpha-6, N-terminal kinase domain (RPS6KA6, Homo sapiens, UniProt Q9UK32); cell-free assay; 0.1 µM): 78%

O=C(Nc1cc(Cl)cc(Cl)c1)c1ccc2c(c1)C(=O)NC2=O
inhibition (MAOB; enzyme activity; inhibitor; 1 µM): 89.3%

CCCCC(=O)Nc1ccc(-c2ccc3ncn(CCC)c(=O)c3c2)cn1
remaining binding (Tyrosine-protein kinase HCK (HCK, Homo sapiens, UniProt P08631); binding; competition with immobilised ligand; 0.5 µM): 98%
